From ChEMBL document CHEMBL1128718, “2-Substituted penems with amino acid-related side chains: synthesis and antibacterial activity of a new series of beta-lactam antibiotics” (1995)

Tests used:
Type in all cases: functional
Streptococcus pneumoniae = assay: In Vitro Anti Bacterial Activity (MIC90) against 90% of tested clinical Isolates of Streptococcus pneumoniae (23)
Listeria monocytogenes = assay: In Vitro Anti Bacterial Activity (MIC 90) against 90% of tested clinical Isolates of Listeria monocytogenes (20)
Summary of the method: (§1)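 Over 500 clinical isolates tested in total; the line gives the isolate count. MIC90 for aerobes by dilution in Mueller Hinton 2 medium, inoculum 10⁴ cells/mL, incubated 24 h at 37 °C.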

Staphylococcus aureus [1] = assay: In vitro antibacterial activity against Sa(II) Staphylococcus aureus ATCC 25923
Summary of the method: (§2)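 Panel of standard ATCC strains plus modified strains: methicillin-resistant, hyperpermeable, β-lactamase-producing (TEM1, TEM2, SHV) and β-lactamase-lacking. MIC determined in Mueller Hinton 2 medium, inoculum 10⁴ cells/mL, incubated 24 h at 37 °C.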

Pseudomonas aeruginosa [2] = assay: In Vitro antibacterial activity against (Pa) Pseudomonas aeruginosa ATCC 27853; summary of the method: as §2
Pseudomonas aeruginosa [3] = assay: In Vitro antibacterial activity against (Pa G242) hyperpermeable Pseudomonas aeruginosa strain; summary of the method: as §2
Enterococcus faecium = assay: In Vitro Anti Bacterial Activity (MIC90) against 90% of tested clinical Isolates of Enterococcus faecium(47); summary of the method: as §1
Moraxella catarrhalis = assay: In Vitro Anti Bacterial Activity (MIC90) against 90% of tested clinical Isolates of Branhamella catarrhalis(27)
Escherichia coli [4] = assay: In Vitro antibacterial activity against (Ec TEM2) Escherichia coli […] strain; summary of the method: as §2
Staphylococcus aureus [5] = assay: In vitro antibacterial activity against Sa MR(II) homogeneous methicillin resistant Staphylococcus aureus
Summary of the method: (§3)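 MIC was determined in Mueller Hinton 2 medium with an inoculum of 10⁴ cells/mL and incubation for 24 h at 37 °C. Strains: Sa(I) is S. aureus ATCC 29213; Sa MR(I) is a heterogeneous methicillin-resistant S. aureus; Sa MR(II) is a homogeneous methicillin-resistant S. aureus.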

[6] = tested on: Staphylococcus epidermidis; assay: In Vitro Anti Bacterial Activity (MIC90) against 90% of tested clinical Isolates of Staphylococcus epidermidis (13); summary of the method: as §1
Haemophilus influenzae = assay: In Vitro Anti Bacterial Activity (MIC90) against 90% of tested clinical Isolates of Haemophilus Influenzae(21)
Summary of the method: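 Clinical isolates. MIC90 in Haemophilus Test Medium Base plus Haemophilus Test Medium Supplement, inoculum 10⁴ cells/mL, incubated 24–48 h at 37 °C.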

Klebsiella aerogenes = assay: In Vitro Anti Bacterial Activity (MIC90) against 90% of tested clinical Isolates of Enterobacter aerogenes(19); summary of the method: as §1
Escherichia coli [7] = assay: In Vitro Anti Bacterial Activity (MIC90) against 90% of tested clinical Isolates of Escherichia coli; summary of the method: as §1
Bacteroides fragilis = assay: In Vitro Anti Bacterial Activity (MIC90) against 90% of tested clinical Isolates of Bacteroides fragilis(15)
Summary of the method: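 Anaerobic clinical isolates. MIC90 by dilution in Wilkins-Chalgren agar, inoculum 10⁵ cells/mL, incubated 24–48 h at 37 °C.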

Streptococcus agalactiae = assay: In Vitro Anti Bacterial Activity (MIC90) against 90% of tested clinical Isolates of Streptococcus agalactiaeB(21)
Clostridium perfringens = assay: In Vitro Anti Bacterial Activity (MIC90) against 90% of tested clinical Isolates of Clostridium perfringens(27)
Summary of the method: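 MIC90 over clinical isolates of this anaerobic species, taken from the MIC distribution. Anaerobes were tested on Wilkins-Chalgren agar with an inoculum of 10⁵ cells/mL and incubated 24–48 h at 37 °C.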

Pseudomonas aeruginosa [8] = assay: In Vitro antibacterial activity against (Pa) hyperpermeable Pseudomonas aeruginosa […] strain; summary of the method: as §2
Yersinia sp. = assay: In Vitro Anti Bacterial Activity (MIC90) against 90% of tested clinical Isolates of Yersinia species(20); settings: Yersinia sp. (in: enterobacteria)
Staphylococcus aureus [9] = assay: In Vitro Anti Bacterial Activity (MIC90) against 90% of tested clinical Isolates of Staphylococcus aureus MV (20)
Staphylococcus aureus [10] = assay: In vitro antibacterial activity against Sa(I) Staphylococcus aureus ATCC 29213; summary of the method: as §3
Staphylococcus aureus [11] = assay: In vitro antibacterial activity against Sa MR(I) heterogeneous methicillin resistant Staphylococcus aureus; summary of the method: as §3
Citrobacter freundii = assay: In Vitro Anti Bacterial Activity (MIC90) against 90% of tested clinical Isolates of Citrobacter freundii(20); summary of the method: as §1
Escherichia coli [12] = assay: In Vitro antibacterial activity against (Ec) Escherichia coli ATCC 25922; summary of the method: as §2
Enterococcus faecalis [13] = assay: In Vitro Anti Bacterial Activity (MIC90) against 90% of tested clinical Isolates of Enterococcus faecalis(47); summary of the method: as §1
Staphylococcus aureus [14] = assay: In Vitro Anti Bacterial Activity (MIC90) against 90% of tested clinical Isolates of Staphylococcus aureus MS (6); summary of the method: as §1
Klebsiella pneumoniae = assay: In Vitro Anti Bacterial Activity (MIC90) against 90% of tested clinical Isolates of Klebsiella pneumoniae(20); summary of the method: as §1
Enterococcus faecalis [15] = assay: In Vitro antibacterial activity against (Ef) Enterococcus faecalis ATCC 29212; summary of the method: as §2
Aeromonas = assay: In Vitro Anti Bacterial Activity (MIC90) against 90% of tested clinical Isolates of Aeromonas species(21); summary of the method: as §1
Escherichia coli [16] = assay: In Vitro antibacterial activity against (Ec TEM1) Escherichia coli […] strain; summary of the method: as §2
Pseudomonas aeruginosa [17] = assay: In Vitro Anti Bacterial Activity (MIC90) against 90% of tested clinical Isolates of Pseudomonas aeruginosa(11); summary of the method: as §1
Escherichia coli [18] = assay: In Vitro antibacterial activity against (Ec DC2) hyperpermeable Escherichia coli strain; summary of the method: as §2
Escherichia coli [19] = assay: In Vitro antibacterial activity against (Ec L) Escherichia coli […] strain; summary of the method: as §2
Streptococcus pyogenes = assay: In Vitro Anti Bacterial Activity (MIC90) against 90% of tested clinical Isolates of Streptococcus pyogenes(31)
[20] = tested on: Stenotrophomonas maltophilia; assay: In Vitro Anti Bacterial Activity (MIC90) against 90% of tested clinical Isolates of Xanthomonas maltophilia(9); summary of the method: as §1
Escherichia coli [21] = assay: In Vitro antibacterial activity against (Ec SHV) Escherichia coli […] strain; summary of the method: as §2
[22] = tested on: Acinetobacter calcoaceticus subsp. anitratus; assay: In Vitro Anti Bacterial Activity (MIC90) against 90% of tested clinical Isolates of Acinetobacter anitratus(20); summary of the method: as §1

C[C@@H](O)[C@H]1C(=O)N2C(C(=O)O)=C(CN(C)[C@@H](C)C(N)=O)S[C@H]12
8 µg/mL: MIC90 (Bacteroides fragilis) | MIC90 (Staphylococcus aureus [9]) | MIC90 (Enterococcus faecalis [13])
0.12 µg/mL: MIC (Staphylococcus aureus [11]) | MIC90 (Staphylococcus aureus [14])
0.015 µg/mL: MIC (Staphylococcus aureus [10])
2 µg/mL: MIC (Staphylococcus aureus [5]) | MIC90 (Aeromonas)
4 µg/mL: MIC90 (Haemophilus influenzae) | MIC (Enterococcus faecalis [15])
0.5 µg/mL: MIC90 (Listeria monocytogenes) | MIC90 (Moraxella catarrhalis) | MIC90 (Clostridium perfringens) | MIC90 (Yersinia sp.) | MIC (Escherichia coli [21])
0.06 µg/mL: MIC90 (Streptococcus pneumoniae) | MIC (Staphylococcus aureus [1]) | MIC90 (Streptococcus agalactiae) | MIC90 (Streptococcus pyogenes)
> 64 µg/mL: MIC (Pseudomonas aeruginosa [2]) | MIC90 (Enterococcus faecium) | MIC90 (Pseudomonas aeruginosa [17]) | MIC90 [20]
1 µg/mL: MIC (Escherichia coli [4]) | MIC (Pseudomonas aeruginosa [8]) | MIC90 (Citrobacter freundii) | MIC90 (Klebsiella pneumoniae) | MIC (Escherichia coli [18])
0.25 µg/mL: MIC (Pseudomonas aeruginosa [3]) | MIC90 [6] | MIC90 (Escherichia coli [7]) | MIC (Escherichia coli [12]) | MIC (Escherichia coli [16]) | MIC (Escherichia coli [19])
32 µg/mL: MIC90 (Klebsiella aerogenes) | MIC90 [22]
